# Screening results deposited in PubChem by several laboratories.
# MPTP block: blocks calcium-induced mitochondrial swelling | inhibition, % at 10 µM | AID 602449 | actives 1.4% (n = 360,000) | isolated mouse mitochondria, Ca2+ swelling absorbance, 30 min;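 active means inhibition of 50% or more, scaled per plate between neutral and stimulator controls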;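 further: 0% = DMSO wells given calcium and 100% = 1 mM EGTA wells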
# L major viab: inhibitors of Leishmania major promastigote growth | Leishmania major promastigotes, resazurin fluorescence viability | inhibition, % at 10 µM | actives 9% (n = 200,000); in the data active means inhibition above about 50%;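 further: promastigotes grown with compound for 44 hours at 28 °C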
# Hep lipid drop: modulators of hepatic lipid droplet formation; AML12 mouse hepatocytes, oleate lipid droplets, BODIPY imaging; inhibition, % at 6.5 µM; actives 0.4% (n = 240,000);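 active means lipid droplet intensity inhibited by at least 50%, with more than 500 cells counted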
#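 Material: mouse AML12 hepatocyte cell line, fixed after treatment; Timing: compound with oleate, overnight; Technique: high-content imaging of BODIPY-stained droplets and DAPI nuclei; Probe or stimulus: oleate, 100 µM final; Dosing: compound at 6.5 µM only.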
# Redox H2O2 prof: compounds producing H2O2 with reducing agent – biochemical, NIH compound library profiling, artefact control for MLSCN library redox annotation, primary screen; DTT-dependent redox cycling H2O2, phenol red/HRP absorbance; 100% = 100 µM peroxide control, 0% = buffer; activation, % at 10 µM; actives 0.03% (n = 200,000); AID 878;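 active means activation of at least 50% relative to the plate's high and low controls in the primary single-dose screen; inactive means activation below 50%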;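 further: compound incubated with DTT at 0.8 mM final as the reducing agent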
# T cruzi repl: T. cruzi replication inhibition; inhibition, % (test concentration not listed); T. cruzi beta-gal in NIH3T3, luminescence, 90 h; actives 1.4% (n = 300,000); AID 1885;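 active means mean inhibition across valid replicates above about 55%, limit read from the data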;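 further: signal also drops with host cell toxicity which is not excluded here; 0% = plate median of DMSO wells and 100% = zero luminescence signal; higher percent means less beta-gal luminescence so fewer parasites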
#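 compound dosing = single 50 nL compound addition per well in DMSO | material = NIH/3T3 host cells with β-galactosidase reporter T. cruzi | input = 5,000 host fibroblasts per well | timing = ≥90 h infection period, 3 h prior cell attachment | read-out basis = percent inhibition of parasite-derived β-gal signal | detection = GalScreen β-gal luminescence, detergent lysis, 60 min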
# * hit, by the source's call; ? = inconclusive; / = no result given. Only a selection was taken, and hits are over-represented in it overall.
SMILES,MPTP block,L major viab,Hep lipid drop,Redox H2O2 prof,T cruzi repl
O=C(CCn1cnc(-c2ccccc2)c1-c1ccccc1)N/N=C/c1ccccc1O,10,98*,6,0,10
CCN(CC)S(=O)(=O)c1cc([N+](=O)[O-])ccc1NNC(=O)Nc1ccccc1OC,3,80*,8,2,16
Cc1oc2c(cc(NS(=O)(=O)c3ccc4c5c(cccc35)C(=O)N4)c3ccccc32)c1C(=O)OC(C)C,6,58*,/,1,52
CCCCn1nnc(NC(=O)c2ccc(-c3cccc(Cl)c3)o2)n1,-1,51*,/,4,8
O=C(c1ccc(Cn2c(=S)[nH]c3ccccc3c2=O)cc1)N1CCN(c2ccccn2)CC1,-1,100*,-13,0,-1
CCOC(=O)N1CCN(CC(O)COC2CC(C)CCC2C(C)C)CC1 (centres undefined),4,95*,-6,-1,-1
CCOc1cc(/C=N/NC(=O)CN2CCCCC2)ccc1OCc1ccc(Cl)cc1,2,99*,24,0,-9
CCCC(=O)NC(c1cccs1)c1cc(Cl)c2cccnc2c1O (centres undefined),2,99*,-6,1,78*
CCC(=O)Nc1ccc(C(=O)Cn2ncc(Cl)c(Cl)c2=O)cc1,3,/,-3,/,49
COc1ccc(C2CC(c3ccccc3)=NN2C(=O)COC(=O)C2(C)CC2(Cl)Cl)cc1 (centres undefined),-1,60*,31,0,38
CCN(CC)S(=O)(=O)c1cccc(C(=O)N/N=C/c2cccc(O)c2O)c1,2,98*,-15,0,3
CCOC(=O)c1ccc(S(=O)(=O)NC2CCC(C)CC2)cc1 (centres undefined),0,/,/,/,/
Cc1cc(=O)oc2cc(OCC(=O)Nc3cccc(S(=O)(=O)N(C)C)c3)ccc12,3,60*,-15,/,8
CCCCc1nc2cc(C(=O)N(C)C3CCOCC3)ccc2o1,1,/,-8,/,-5
O=C(CCS(=O)(=O)c1ccccc1)NNC(=O)CSc1ccccc1F,0,/,/,/,/
CCOC(=O)c1c(NC(=O)CN(C)C2CCN(C)CC2)sc(C(=O)Nc2ccccc2)c1C,0,101*,4,-1,37
CCCCC(NC(=O)c1ccccc1)C(=O)OCC(=O)N1c2ccccc2Sc2ccccc21 (centres undefined),0,75*,/,-7,34
COCC1CCCN(Cc2cn(Cc3ccccc3)nc2-c2cc3ccccc3o2)C1 (centres undefined),1,64*,-16,-1,?
Cc1ccc(N(CC(=O)NC2CCC(C)CC2)S(=O)(=O)c2cccnc2)cc1 (centres undefined),-2,67*,/,0,22
Clc1ccc(CN2C3=NCCN3c3ccccc32)cc1Cl,-1,65*,/,1,?
COc1ccc(-c2cc(C(=O)Nc3cccc(S(=O)(=O)NCc4ccco4)c3)c3ccccc3n2)cc1OC,2,72*,9,-1,60*
O=C(NC1CC1)c1sc2ccccc2c1Cl,-3,/,4,/,-1
COc1ccc(NS(=O)(=O)c2ccc(NC(=S)NC(=O)/C=C/c3ccccc3)cc2)nn1,5,-4,-11,0,-10
Cc1ccc(C2CC(c3ccccc3)=NN2C(=S)Nc2ccccc2)o1 (centres undefined),-8,69*,-23,0,31
CC1(C)CC(=O)c2cc(C(=O)N3CCCC(C)(C)C3)c(=O)n(-c3ccccc3)c2C1,0,83*,/,0,4
SMILES,MPTP block,L major viab,Hep lipid drop,Redox H2O2 prof,T cruzi repl
COc1cccc(C(=O)Oc2c(CN3CCOCC3)cc(Cl)c3cccnc23)c1,-4,100*,-3,0,34
COc1cc(/C=C/C(=O)c2c(O)ccc3c(C)cc(=O)oc23)ccc1O,-3,99*,8,1,-32
CCN(Cc1ccccc1)c1ccccc1,1,/,/,/,/
Cc1ccc(S(=O)(=O)NC(=O)Nc2ccc(N(C)C)cc2)cc1,6,/,0,/,57*
COc1cccc(-c2cc(=O)[nH][nH]2)c1,-1,0,-2,-1,-7
Cc1[nH]n(-c2ccccc2)c(=O)c1/C=N/N1CCOCC1,2,/,21,/,-10
Clc1ccc(Cl)c(OCCCCN2CCNCC2)c1,1,/,-16,/,60*
CN1CCN(NC(=O)c2ccc(Br)c(S(=O)(=O)N3CCOCC3)c2)CC1,-1,-5,8,0,-18
Oc1ccc(CN2CCc3ccccc3C2)c2cccnc12,0,100*,-2,0,57*
CC(C)c1cc(C(N)=O)c(NC(=O)c2cccc(COc3ccc(Cl)cc3)c2)s1,1,96*,1,0,42
CN(C)c1nc(N)ncc1-c1ccc(Oc2ccccc2)cc1,5,/,11,/,70*
c1ccc(-c2csc3ncnc(NCCCN4CCOCC4)c23)cc1,6,6,0,1,7
O=C(NCCc1ccncc1)Nc1ccc(Cl)cc1,0,10,-6,-1,7
Cc1cc(C(=O)NNC(=S)NC(=O)/C=C/c2ccccc2Cl)n[nH]1,6,78*,17,0,-2
CCCn1nc(NC(=O)c2cccs2)c2cc3cccc(C)c3nc21,1,/,-2,/,38
COCCn1c(SCC(=O)NC(=O)NCc2ccccc2)nc2ccccc21,0,7,-3,1,55*
O=C(/C=C/c1cccs1)N1CCCCC1,0,5,13,-2,-1
COc1ccc([N+](=O)[O-])cc1N(CC(O)CN1CCCCC1)S(=O)(=O)c1ccccc1 (centres undefined),1,82*,-12,0,-15
CN(C)CCNC(=O)c1ccc2c(c1)N(Cc1ccc(F)cc1)CCS2,0,100*,/,-1,-16
CC(C)Cc1nnc(NC(=O)c2ccc(-n3cncn3)c([N+](=O)[O-])c2)s1,0,/,/,/,/
CCCn1cc(CN2CCC(Cc3ccccc3)(C(=O)OCC)CC2)c(C)n1,0,20,-2,12,13
O=[N+]([O-])c1ccc(N2CCCCC2)cc1NCCOc1ccccc1,8,69*,-33,-1,9
Cc1ccc(OCC(=O)Nc2ccc(C)c(S(=O)(=O)N3CCCCCC3)c2)c([N+](=O)[O-])n1,0,64*,6,-1,30
Cc1cc([N+](=O)[O-])nn1CC(=O)N1c2ccccc2CC1C (centres undefined),0,-7,31,0,-8
O=C(NCCN1CCN(c2cccc(Cl)c2)CC1)Nc1ccccc1,1,/,-5,/,-3
COc1ccccc1-n1c(=O)[nH]c2c(C(N)=O)nc(CC(C)C)nc21,0,36,/,0,7
COc1ccc(/C=C/CN2CCCC(CO)(Cc3cccc(Cl)c3)C2)cc1 (centres undefined),3,97*,2,0,47
